The source of these data is ChEMBL document CHEMBL1135828, “Syntheses and antitumor targeting G1 phase of the cell cycle of benzoyldihydroisoquinolines and related 1-substituted isoquinolines” (J Med Chem, 2002).

Each structure is given as a SMILES string.

The first assay relates to L1210 (1565). Description: Percent inhibition against cells in G 1 phase by the compound.
Conditions: not given
The format is functional, Mus musculus.
`CCCCCOc1cc2c(cc1OC)C(C)=NCC2` gave an Inhibition of 72%.

Another assay deals with L1210 (1565). Description: Percent inhibition against cells in G 1 phase by the compound at the dose 25 uM. The format is functional. Particulars: Mus musculus.
`COc1cc2c(cc1OCc1ccccc1)CCN=C2C(=O)c1cccc(S(=O)(=O)c2ccc(C)cc2)c1` displayed an inhibition at 25 µM of 70%.
As to `COc1cc2c(cc1OCC(C)C)CCN=C2C(=O)c1ccccc1`, the inhibition at 25 µM is 63%.
As to `COc1cc2c(cc1OCC=C(C)C)CCN=C2C(=O)c1ccccc1`, the inhibition at 25 µM is 65%.

The test system of the next assay is L1210 (1565). Description: Percent inhibition against cells in G 1 phase by the compound at the dose 10 uM. The format is functional. The note with it: Mus musculus.
In turn, `COc1cc2c(cc1OCc1ccccc1)CCN=C2C(=O)c1ccccc1` yielded an inhibition at 10 µM of 85%.
The same measure, in the same setting: the value for `O=C(C1=NCCc2cc(OCc3ccccc3)ccc21)c1ccccc1` was 54%.

For another assay, the system named is L1210 (1565). Description: Inhibitory activity against L 1210 cell proliferation. The format is functional, cell-based. Particulars: Mus musculus. An outline of the steps:
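L1210 murine leukemia cells grown in RPMI 1640 with 10% fetal calf serum, 2 mM L-glutamine, penicillin/streptomycin and 10 mM Hepes (pH 7.4). Cells exposed to graded drug concentrations for 48 h. Microculture tetrazolium assay read-out; IC50 is the concentration reducing optical density by 50% relative to untreated controls.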
`CCCCCOc1cc2c(cc1OC)CCN=C2C(=O)c1ccccc1`: it took 3.7 µM to reach half-maximal inhibition (IC50).
The compound `COc1cc2ccnc(C(=O)c3ccccc3)c2cc1O` showed a concentration for half-maximal inhibition (IC50) of over 10 µM.
`COc1cc2c(cc1OCc1ccccc1)CCN=C2C(=O)c1ccccc1OC` registered an IC50 of over 10 µM.
Consider `C[N+]1=C(C(=O)c2ccccc2)c2ccc(OCc3ccccc3)cc2CC1`, for which the midpoint of inhibition, the IC50, lay at 9.8 µM.
Compound `CCCCCOc1cc2ccnc(C(=O)c3ccccc3)c2cc1OC` had an IC50 of over 10 µM.
Regarding `CCCCCOc1ccc2c(c1)CCN=C2C(=O)c1ccccc1`, inhibition was half-maximal at 1 µM (IC50).
`COc1cc2c(cc1O)C(C(=O)c1ccccc1)=NCC2` yielded a half-maximal inhibitory concentration (IC50) of over 10 µM.
Still for that read-out and setting: the value for `COc1cc2c(C(=O)c3ccc(O)cc3)nccc2cc1OCc1ccccc1` was 11.5 µM.
Take `COc1cc2c(cc1OCc1ccccc1)CCN=C2C(=O)c1cccc(O)c1`: the half-inhibitory concentration (IC50) came out at 5.3 µM.
On the same count and under the same terms, the value for `COc1cc2c(C(=O)c3ccccc3)nccc2cc1OCc1ccccc1` was over 10 µM; that for `COc1ccc(C(=O)C2=NCCc3cc(OCc4ccccc4)ccc32)cc1` was over 10 µM.
Regarding `COc1cc2c(cc1OCc1ccccc1)C(C(=O)c1ccccc1)=NCC2`, the IC50 was found to be 3.6 µM.
`COc1ccc(C(=O)C2=[N+](C)CCc3cc(OCc4ccccc4)c(OC)cc32)cc1OC` returned a half-maximal inhibitory concentration (IC50) of over 10 µM.
Same read-out and setting: the result for `COc1cc2c(cc1OCc1ccccc1)CCN=C2C(=O)c1ccccc1` reads 4.1 µM; that for `CCCCCOc1cc2c(cc1OC)C(C(=O)c1ccccc1)=NCC2`, 4.5 µM.
Take `O=C(C1=NCCc2cc(OCc3ccccc3)ccc21)c1ccccc1`: the concentration for half-maximal inhibition (IC50) amounted to 6.5 µM.
With `CC(C)COc1ccc2c(c1)CCN=C2C(=O)c1ccccc1`, the concentration for half-maximal inhibition (IC50) came out at 11.9 µM.
As for `COc1cc2c(cc1OCc1ccccc1)CCN=C2C(=O)c1cccc(S(=O)(=O)c2ccc(C)cc2)c1`, the IC50 amounted to 4.1 µM.
In turn, `C/C=C/COc1cc2c(cc1OC)C(C(=O)c1ccccc1)=NCC2` returned a half-maximal inhibitory concentration (IC50) of 13.1 µM.
In turn, `CCCCCOc1cc2c(cc1OC)C(C)=NCC2` had an IC50 of 7.7 µM.
Same read-out and setting: the value for `COc1cc2c(cc1OCc1ccccc1)CCN=C2c1ccccc1` was over 10 µM; that for `COc1cc2c(cc1OCc1ccccc1)CCN=C2C(=O)c1cccc(OC(C)=O)c1` was 4.7 µM; that for `COc1cc2c(cc1OCc1ccccc1)CCN=C2C(=O)c1ccccc1O` was over 10 µM.
`COc1cc2c(cc1O)CCN=C2c1ccccc1` displayed an IC50 of over 10 µM.
The compound `COc1cc2c(cc1OCC(C)C)CCN=C2C(=O)c1ccccc1` yielded a 50% inhibitory concentration (IC50) of 6.1 µM.
`COc1cc2ccnc(C(=O)c3ccccc3)c2cc1OCc1ccccc1`: the IC50 is over 10 µM.
In turn, `COc1cc2c(C(=O)c3ccccc3O)nccc2cc1OCc1ccccc1` displayed an IC50 of over 10 µM.
The same measure, in the same setting: the value for `CCCCC1=NCCc2cc(OCc3ccccc3)c(OC)cc21` was over 10 µM; that for `CC(C)=CCOc1ccc2c(c1)CCN=C2C(=O)c1ccccc1` was 3.8 µM.
The compound `C/C=C/COc1ccc2c(c1)CCN=C2C(=O)c1ccccc1` displayed an IC50 of over 10 µM.
For `COc1ccc(C(=O)C2=NCCc3cc(OCc4ccccc4)c(OC)cc32)cc1OC`, it took 13 µM to reach half-maximal inhibition (IC50).
Take `COc1cc2c(C(=O)c3cccc(O)c3)nccc2cc1OCc1ccccc1`: the IC50 came to 11.6 µM.
`COc1cccc(C(=O)C2=NCCc3cc(OCc4ccccc4)ccc32)c1` yielded a concentration for half-maximal inhibition (IC50) of 1.4 µM.
The same measure, in the same setting: the value for `COc1cc2c(cc1OCc1ccccc1)CCN=C2c1ccccc1O` was over 10 µM; that for `COc1cc2c(cc1O)CCN=C2C(=O)c1ccccc1` was over 10 µM; that for `COc1ccc(C(=O)C2=NCCc3cc(OCc4ccccc4)ccc32)cc1OC` was over 10 µM.
In the case of `COc1cc2c(cc1OCC=C(C)C)CCN=C2C(=O)c1ccccc1`, the concentration for half-maximal inhibition (IC50) was 9.4 µM.
Take `COc1cc2c(C(=O)c3ccccc3)nccc2cc1O`: the IC50 was over 10 µM.
Consider `COc1cc2c(cc1OCc1ccccc1)CCN=C2C(=O)c1ccc(O)cc1`, for which the IC50 was over 10 µM.
As for `COc1cc2c(cc1OCc1ccccc1)CCN=C2C(=O)c1ccccc1OS(=O)(=O)c1ccc(C)cc1`, the IC50 is over 10 µM.
`COc1ccccc1C(=O)C1=NCCc2cc(OCc3ccccc3)ccc21`: the IC50 turned out to be 12.3 µM.
`CCOc1cc2c(cc1OC)C(C(=O)c1ccccc1)=NCC2` came in with an IC50 of 11.9 µM.
The compound `COc1cc2c(cc1OCc1ccccc1)CCN=C2C(=O)c1ccc(OS(=O)(=O)c2ccc(C)cc2)cc1` showed an IC50 of over 10 µM.
`COc1cccc(C(=O)C2=NCCc3cc(OCc4ccccc4)c(OC)cc32)c1` displayed an IC50 of 2.5 µM.
On the same count and under the same terms, the result for `COc1ccc(COc2cc3c(cc2OC)C(C(=O)c2ccccc2)=NCC3)cc1` reads 11.1 µM; that for `COc1ccc(COc2cc3ccnc(C(=O)c4ccccc4)c3cc2OC)cc1`, over 10 µM; that for `CCCCC1=NCCc2cc(OCc3ccccc3)ccc21`, over 10 µM.
Compound `c1ccc(COc2ccc3c(c2)CCN=C3c2ccccc2)cc1` displayed a concentration for half-maximal inhibition (IC50) of over 10 µM.

The subject of another assay is L1210 (1565). Description: Percent inhibition against cells in G 1 phase by the compound at the dose 5 uM. The format is functional. The note with it: Mus musculus.
In turn, `CCCCCOc1cc2c(cc1OC)CCN=C2C(=O)c1ccccc1` came in with an inhibition at 5 µM of 63%.
`CCCCCOc1ccc2c(c1)CCN=C2C(=O)c1ccccc1` had an inhibition at 5 µM of 63%.
Take `COc1cc2c(cc1OCc1ccccc1)CCN=C2C(=O)c1cccc(O)c1`: at 5 µM the inhibition was 67%.

A word on the Inhibition: it is the percentage by which the read-out fell short of the control. Low values mean a response near the control, high ones a response far below the control. Broadly, the inhibition is how much of the control response was suppressed. One may read the IC50 as the midpoint of a concentration-inhibition curve. A higher IC50 goes with a need for much substance.
